Assay [1] deals with Glutamate receptor ionotropic, NMDA 1/2A (Rattus norvegicus, UniProt Q00959+P35439). Briefly: Antagonist activity at rat recombinant NR1-NR2A receptor expressed in Xenopus oocytes at holding potential of -40mV by two-electrode voltage-clamp electrophysiology. In short, it runs like this:
(§1)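 Oocytes expressing rat NR1-1a with NR2A, NR2B, NR2C or NR2D, clamped at −40 mV in Ba2+/HEPES recording solution pH 7.4, 23°C. Current evoked by 100 μM glutamate plus 30 μM glycine. Final DMSO 0.05-0.5%, 5-7 inhibitor concentrations, ≥4 oocytes each. IC50 from Hill fit of normalized mean composite data. […] Some NR2A oocytes given BAPTA-AM or K-BAPTA.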

Assay [2] addresses Glutamate receptor 1 (Rattus norvegicus, UniProt P19490). Briefly: Antagonist activity at rat recombinant GLuR1 expressed in Xenopus oocytes assessed as inhibition of glutamate-induced current by two-electrode voltage-clamp electrophysiology. In short, it runs like this:
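Two-electrode voltage clamp at −40 mV on Xenopus oocytes expressing rat GluR1, perfused with 90 NaCl, 1.0 KCl, 0.5 BaCl2, 0.005 EDTA, 10 HEPES (mM), pH 7.4, 23°C; activated by 100 μM glutamate. From 20 mM DMSO stocks, 5-7 concentrations, ≥4 oocytes each. Hill fit to mean composite curves normalized to control, minimum usually fixed at 0. Response >75% at 100 μM reported as >300 μM.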
On the technique in general: Two-electrode voltage clamp is typically applied to oocytes expressing channels or transporters.

For assay [3], the target named is Glutamate receptor ionotropic, NMDA 1/2C (Rattus norvegicus, UniProt Q00961+P35439). Put plainly: Antagonist activity at rat recombinant NR1-NR2C receptor expressed in Xenopus oocytes at holding potential of -40mV by two-electrode voltage-clamp electrophysiology. The procedure, abridged: as §1
Glutamate receptor ionotropic, NMDA 1/2C, sequence (Q00961 whole entry, other chains not shown): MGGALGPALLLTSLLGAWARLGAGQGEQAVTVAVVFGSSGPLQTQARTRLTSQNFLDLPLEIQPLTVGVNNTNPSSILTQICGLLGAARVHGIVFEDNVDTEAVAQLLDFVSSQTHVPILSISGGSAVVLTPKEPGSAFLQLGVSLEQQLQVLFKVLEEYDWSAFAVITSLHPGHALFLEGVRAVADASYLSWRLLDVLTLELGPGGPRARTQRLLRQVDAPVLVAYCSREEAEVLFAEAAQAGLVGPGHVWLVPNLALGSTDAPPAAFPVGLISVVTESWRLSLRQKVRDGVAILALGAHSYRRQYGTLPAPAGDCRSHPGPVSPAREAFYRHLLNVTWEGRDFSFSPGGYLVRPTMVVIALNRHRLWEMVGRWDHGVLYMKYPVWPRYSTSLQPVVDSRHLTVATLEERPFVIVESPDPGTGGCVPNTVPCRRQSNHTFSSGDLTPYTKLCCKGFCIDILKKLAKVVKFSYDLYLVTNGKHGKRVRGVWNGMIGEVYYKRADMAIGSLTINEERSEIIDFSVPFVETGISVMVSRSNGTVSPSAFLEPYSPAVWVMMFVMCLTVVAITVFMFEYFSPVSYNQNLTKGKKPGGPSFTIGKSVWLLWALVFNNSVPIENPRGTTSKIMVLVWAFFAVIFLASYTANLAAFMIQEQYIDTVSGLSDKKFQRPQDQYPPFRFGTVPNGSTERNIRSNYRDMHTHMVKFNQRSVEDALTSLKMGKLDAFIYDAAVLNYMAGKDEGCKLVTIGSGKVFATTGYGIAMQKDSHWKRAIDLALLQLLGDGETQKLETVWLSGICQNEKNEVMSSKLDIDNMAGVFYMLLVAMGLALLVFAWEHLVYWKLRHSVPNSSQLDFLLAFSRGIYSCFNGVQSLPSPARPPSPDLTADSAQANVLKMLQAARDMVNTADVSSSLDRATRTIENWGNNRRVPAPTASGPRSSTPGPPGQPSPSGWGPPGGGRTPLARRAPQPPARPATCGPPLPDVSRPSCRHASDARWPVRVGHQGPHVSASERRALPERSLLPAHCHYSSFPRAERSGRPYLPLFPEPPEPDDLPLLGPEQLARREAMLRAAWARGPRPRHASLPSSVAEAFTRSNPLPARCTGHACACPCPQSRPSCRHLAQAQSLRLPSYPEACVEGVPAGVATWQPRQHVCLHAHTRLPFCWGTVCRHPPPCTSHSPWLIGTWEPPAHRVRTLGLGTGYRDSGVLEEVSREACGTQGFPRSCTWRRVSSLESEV
Assay [4] concerns the target Glutamate receptor ionotropic, NMDA 1/2B (Rattus norvegicus, UniProt Q00960+P35439). Put plainly: Antagonist activity at rat recombinant NR1-NR2B receptor expressed in Xenopus oocytes at holding potential of -40mV by two-electrode voltage-clamp electrophysiology. The procedure, abridged: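 Oocytes expressed rat NR1-1a/NR2B and were held at −40 mV, 23°C, pH 7.4 HEPES-buffered saline. Currents were activated by 100 μM glutamate plus 30 μM glycine. 5-7 inhibitor concentrations were tested, ≥4 oocytes each, normalized to control. IC50 came from Hill fits, minimum fixed at 0 unless indicated. Responses >75% of control at 100 μM were reported as >300 μM.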

Glutamate receptor ionotropic, NMDA 1/2B, sequence (Q00960 whole entry, other chains not shown): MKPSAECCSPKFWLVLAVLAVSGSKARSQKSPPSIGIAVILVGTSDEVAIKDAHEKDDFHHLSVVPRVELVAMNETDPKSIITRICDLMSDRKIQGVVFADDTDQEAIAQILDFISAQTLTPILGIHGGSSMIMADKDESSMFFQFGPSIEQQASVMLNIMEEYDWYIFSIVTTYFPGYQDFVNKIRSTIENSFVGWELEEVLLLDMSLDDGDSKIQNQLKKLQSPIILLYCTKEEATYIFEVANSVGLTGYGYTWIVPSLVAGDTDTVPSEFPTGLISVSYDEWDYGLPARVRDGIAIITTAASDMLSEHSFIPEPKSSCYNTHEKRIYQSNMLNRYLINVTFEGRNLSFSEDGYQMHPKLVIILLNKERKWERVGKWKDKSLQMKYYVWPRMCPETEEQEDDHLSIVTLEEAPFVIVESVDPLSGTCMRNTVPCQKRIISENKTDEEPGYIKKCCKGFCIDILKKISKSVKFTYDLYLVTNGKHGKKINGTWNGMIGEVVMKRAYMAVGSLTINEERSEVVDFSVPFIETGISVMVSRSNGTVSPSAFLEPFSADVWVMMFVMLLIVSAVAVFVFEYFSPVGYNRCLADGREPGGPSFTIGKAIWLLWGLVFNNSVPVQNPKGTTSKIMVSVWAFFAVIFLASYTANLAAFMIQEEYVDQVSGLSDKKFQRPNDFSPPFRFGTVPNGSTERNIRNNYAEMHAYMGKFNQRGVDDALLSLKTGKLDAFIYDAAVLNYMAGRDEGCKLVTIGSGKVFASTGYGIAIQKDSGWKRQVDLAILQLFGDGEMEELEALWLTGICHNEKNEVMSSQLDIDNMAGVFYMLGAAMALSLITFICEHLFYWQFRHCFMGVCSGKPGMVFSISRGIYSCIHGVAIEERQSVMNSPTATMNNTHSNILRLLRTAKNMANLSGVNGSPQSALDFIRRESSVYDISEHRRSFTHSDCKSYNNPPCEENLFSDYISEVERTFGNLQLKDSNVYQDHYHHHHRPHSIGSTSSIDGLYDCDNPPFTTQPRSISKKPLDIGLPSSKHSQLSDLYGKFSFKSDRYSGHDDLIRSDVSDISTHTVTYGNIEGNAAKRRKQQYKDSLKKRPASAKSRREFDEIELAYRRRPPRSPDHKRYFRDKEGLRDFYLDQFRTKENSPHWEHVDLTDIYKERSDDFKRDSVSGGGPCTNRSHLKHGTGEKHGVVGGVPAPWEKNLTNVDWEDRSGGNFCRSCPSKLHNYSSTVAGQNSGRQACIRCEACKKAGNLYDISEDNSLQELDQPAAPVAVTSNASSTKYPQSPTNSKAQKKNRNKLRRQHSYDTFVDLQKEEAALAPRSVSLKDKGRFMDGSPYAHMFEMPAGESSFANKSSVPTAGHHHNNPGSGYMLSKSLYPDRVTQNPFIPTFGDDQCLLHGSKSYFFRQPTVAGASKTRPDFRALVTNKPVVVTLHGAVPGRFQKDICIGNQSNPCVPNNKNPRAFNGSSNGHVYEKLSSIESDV
Glutamate receptor ionotropic, NMDA 1/2A, sequence (Q00959 whole entry, other chains not shown): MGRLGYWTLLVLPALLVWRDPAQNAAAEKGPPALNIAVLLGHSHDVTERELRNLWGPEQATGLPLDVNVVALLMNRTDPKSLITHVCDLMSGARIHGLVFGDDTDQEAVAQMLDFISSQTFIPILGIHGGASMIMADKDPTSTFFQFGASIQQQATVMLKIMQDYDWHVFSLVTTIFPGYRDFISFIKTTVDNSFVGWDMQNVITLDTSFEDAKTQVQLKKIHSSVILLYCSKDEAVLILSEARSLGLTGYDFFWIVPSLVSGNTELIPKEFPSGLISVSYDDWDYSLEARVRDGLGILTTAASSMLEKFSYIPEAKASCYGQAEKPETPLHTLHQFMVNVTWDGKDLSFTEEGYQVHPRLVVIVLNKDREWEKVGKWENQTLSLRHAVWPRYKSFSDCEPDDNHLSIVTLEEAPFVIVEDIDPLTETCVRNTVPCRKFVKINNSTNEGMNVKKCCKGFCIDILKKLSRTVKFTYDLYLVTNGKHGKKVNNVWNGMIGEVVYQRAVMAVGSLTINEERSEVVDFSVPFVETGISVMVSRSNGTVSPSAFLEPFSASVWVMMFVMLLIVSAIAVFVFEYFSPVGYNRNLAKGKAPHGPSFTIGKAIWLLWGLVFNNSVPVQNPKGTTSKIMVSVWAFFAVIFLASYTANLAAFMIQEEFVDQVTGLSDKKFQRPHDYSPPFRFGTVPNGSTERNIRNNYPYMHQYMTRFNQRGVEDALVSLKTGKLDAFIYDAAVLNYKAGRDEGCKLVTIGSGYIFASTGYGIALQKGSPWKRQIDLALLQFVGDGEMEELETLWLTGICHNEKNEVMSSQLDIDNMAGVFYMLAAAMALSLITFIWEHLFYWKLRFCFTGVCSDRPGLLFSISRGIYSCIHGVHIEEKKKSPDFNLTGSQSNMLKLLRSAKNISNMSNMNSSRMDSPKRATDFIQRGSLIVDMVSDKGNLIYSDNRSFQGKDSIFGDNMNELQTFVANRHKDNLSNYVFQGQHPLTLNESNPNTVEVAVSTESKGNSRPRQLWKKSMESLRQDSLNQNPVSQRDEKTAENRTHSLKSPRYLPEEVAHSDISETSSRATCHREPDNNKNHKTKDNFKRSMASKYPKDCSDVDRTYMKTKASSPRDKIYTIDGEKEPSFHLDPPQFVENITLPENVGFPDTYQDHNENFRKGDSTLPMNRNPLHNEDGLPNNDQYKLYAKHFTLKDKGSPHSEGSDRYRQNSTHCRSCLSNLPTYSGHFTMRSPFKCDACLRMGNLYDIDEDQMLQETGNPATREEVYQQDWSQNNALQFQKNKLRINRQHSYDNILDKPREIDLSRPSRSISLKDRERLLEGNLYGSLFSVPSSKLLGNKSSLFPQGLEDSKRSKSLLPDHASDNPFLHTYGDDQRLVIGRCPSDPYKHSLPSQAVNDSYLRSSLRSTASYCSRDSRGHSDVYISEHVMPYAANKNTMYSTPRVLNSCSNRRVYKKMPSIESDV
Glutamate receptor 1, sequence (P19490 whole entry, the tested form may be a part): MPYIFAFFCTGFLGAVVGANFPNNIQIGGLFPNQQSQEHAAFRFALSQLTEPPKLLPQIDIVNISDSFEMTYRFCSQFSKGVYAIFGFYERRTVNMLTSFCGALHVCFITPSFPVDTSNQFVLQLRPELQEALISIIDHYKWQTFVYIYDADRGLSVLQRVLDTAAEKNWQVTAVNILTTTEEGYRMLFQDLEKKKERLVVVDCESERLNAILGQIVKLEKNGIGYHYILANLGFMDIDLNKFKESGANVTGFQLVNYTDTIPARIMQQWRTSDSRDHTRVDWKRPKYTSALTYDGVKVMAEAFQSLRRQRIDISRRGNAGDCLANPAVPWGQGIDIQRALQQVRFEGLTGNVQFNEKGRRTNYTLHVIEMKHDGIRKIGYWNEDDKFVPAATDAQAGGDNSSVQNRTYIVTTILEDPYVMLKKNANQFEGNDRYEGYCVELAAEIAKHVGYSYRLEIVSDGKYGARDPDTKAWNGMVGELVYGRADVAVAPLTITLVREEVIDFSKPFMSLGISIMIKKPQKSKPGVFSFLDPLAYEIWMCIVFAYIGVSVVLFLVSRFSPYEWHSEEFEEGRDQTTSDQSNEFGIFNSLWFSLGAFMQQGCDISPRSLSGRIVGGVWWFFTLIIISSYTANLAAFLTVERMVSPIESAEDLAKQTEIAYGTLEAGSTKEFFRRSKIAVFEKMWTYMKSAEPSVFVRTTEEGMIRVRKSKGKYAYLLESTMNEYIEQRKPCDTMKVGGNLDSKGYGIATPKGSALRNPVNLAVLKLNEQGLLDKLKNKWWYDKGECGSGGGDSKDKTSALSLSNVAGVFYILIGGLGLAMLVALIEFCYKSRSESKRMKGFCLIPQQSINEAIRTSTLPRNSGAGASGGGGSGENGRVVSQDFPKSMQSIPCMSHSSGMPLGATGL

With `O=C(O)c1ccc(-n2c(/C=C/c3cccc([N+](=O)[O-])c3)nc3ccc(Cl)cc3c2=O)cc1` [(E)-4-(6-Chloro-2-(3-nitrostyryl)-4-oxoquinazolin-3(4H)-yl)-benzoic Acid], the IC50 (in general, the point on the concentration scale where inhibition reaches its midpoint) is 16 µM in assay [1], 7 µM in assay [2], 2 µM in assay [3] and 13 µM in assay [4].
